Results: ChEMBL document CHEMBL3132809, “The structure-activity relationships of L3MBTL3 inhibitors: flexibility of the dimer interface” (Medchemcomm, 2013)

Key:
PHD finger protein 23 = PHD finger protein 23 (Homo sapiens, UniProt Q9BUL5); experiment: Inhibition of GST-tagged PHF23 (unknown origin) using H3K4Me3 as substrate incubated for 30 mins at room temperature followed by incubation under dark condition for 30 mins by AlphaScreen assay
Outline: (§1)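 For GST-tagged proteins, GST-acceptor beads were paired with streptavidin donor beads. Compounds were run as 3-fold, 20-point dilutions, highest 30 μM. […] Protein-peptide mix was incubated 30 min at RT, then beads 30 min in the dark at RT, with an EnVision AlphaScreen read.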

[1] = target: T1, Lethal(3)malignant brain tumor-like protein 3 (Homo sapiens, UniProt Q96JM7); experiment: Inhibition of His-tagged L3MBTL3 (unknown origin) using H4K20Me2 as substrate incubated for 30 mins at room temperature followed by incubation under dark condition for 30 mins by AlphaScreen assay
T1 sequence (Q96JM7 whole entry): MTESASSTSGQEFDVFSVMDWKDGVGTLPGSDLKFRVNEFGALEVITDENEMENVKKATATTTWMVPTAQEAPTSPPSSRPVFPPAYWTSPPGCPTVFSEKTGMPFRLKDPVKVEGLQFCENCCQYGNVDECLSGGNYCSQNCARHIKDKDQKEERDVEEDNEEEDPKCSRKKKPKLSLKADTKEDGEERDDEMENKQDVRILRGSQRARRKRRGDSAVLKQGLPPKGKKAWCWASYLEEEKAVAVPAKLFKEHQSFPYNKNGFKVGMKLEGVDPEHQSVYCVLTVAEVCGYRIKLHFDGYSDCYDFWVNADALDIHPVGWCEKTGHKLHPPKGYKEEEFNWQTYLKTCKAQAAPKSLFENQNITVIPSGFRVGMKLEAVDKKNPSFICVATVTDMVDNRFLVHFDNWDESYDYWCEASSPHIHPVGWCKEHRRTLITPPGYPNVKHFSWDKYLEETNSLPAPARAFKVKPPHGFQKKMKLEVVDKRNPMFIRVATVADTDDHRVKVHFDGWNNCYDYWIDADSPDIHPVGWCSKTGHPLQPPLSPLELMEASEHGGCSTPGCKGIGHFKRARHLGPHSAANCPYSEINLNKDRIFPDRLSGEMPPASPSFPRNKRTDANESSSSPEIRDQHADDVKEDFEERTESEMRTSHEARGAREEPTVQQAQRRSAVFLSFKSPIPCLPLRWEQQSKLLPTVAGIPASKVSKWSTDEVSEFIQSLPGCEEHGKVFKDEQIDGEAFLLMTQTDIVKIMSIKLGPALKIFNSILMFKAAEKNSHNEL

[2] = target: MBT domain-containing protein 1 (Homo sapiens, UniProt Q05BQ5); experiment: Inhibition of MBTD1 (130 to 566) (unknown origin) expressed in Escherichia coli BL21 Rosetta DE3 using H4K20Me1 as substrate incubated for 30 mins at room temperature followed by incubation under dark condition for 30 mins by AlphaScreen assay
Outline: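 MBTD1 residues 130-566 (His-tag vector) was expressed in BL21 Rosetta DE3 pLysS with 0.5 mM IPTG induction at 18 °C overnight. […] Detection used streptavidin donor and nickel-chelate acceptor beads.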

[3] = target: T1, Lethal(3)malignant brain tumor-like protein 3; experiment: Binding affinity to L3MBTL3 (unknown origin) by isothermal titration calorimetric analysis
TP53-binding protein 1 = TP53-binding protein 1 (Homo sapiens, UniProt Q12888); experiment: Inhibition of 53BP1 (1485 to 1611) (unknown origin) expressed in Escherichia coli BL21 Rosetta DE3 using H4K20Me2 as substrate incubated for 30 mins at room temperature followed by incubation under dark condition for 30 mins by AlphaScreen assay
[4] = target: T2, E3 ubiquitin-protein ligase UHRF1 (Homo sapiens, UniProt Q96T88); experiment: Inhibition of UHRF1 tandem tudor domain (121 to 286) (unknown origin) expressed in Escherichia coli BL21 Rosetta DE3 using H3K9Me3 as substrate incubated for 30 mins at room temperature followed by incubation under dark condition for 30 mins by AlphaScreen assay
T2 sequence (Q96T88 whole entry): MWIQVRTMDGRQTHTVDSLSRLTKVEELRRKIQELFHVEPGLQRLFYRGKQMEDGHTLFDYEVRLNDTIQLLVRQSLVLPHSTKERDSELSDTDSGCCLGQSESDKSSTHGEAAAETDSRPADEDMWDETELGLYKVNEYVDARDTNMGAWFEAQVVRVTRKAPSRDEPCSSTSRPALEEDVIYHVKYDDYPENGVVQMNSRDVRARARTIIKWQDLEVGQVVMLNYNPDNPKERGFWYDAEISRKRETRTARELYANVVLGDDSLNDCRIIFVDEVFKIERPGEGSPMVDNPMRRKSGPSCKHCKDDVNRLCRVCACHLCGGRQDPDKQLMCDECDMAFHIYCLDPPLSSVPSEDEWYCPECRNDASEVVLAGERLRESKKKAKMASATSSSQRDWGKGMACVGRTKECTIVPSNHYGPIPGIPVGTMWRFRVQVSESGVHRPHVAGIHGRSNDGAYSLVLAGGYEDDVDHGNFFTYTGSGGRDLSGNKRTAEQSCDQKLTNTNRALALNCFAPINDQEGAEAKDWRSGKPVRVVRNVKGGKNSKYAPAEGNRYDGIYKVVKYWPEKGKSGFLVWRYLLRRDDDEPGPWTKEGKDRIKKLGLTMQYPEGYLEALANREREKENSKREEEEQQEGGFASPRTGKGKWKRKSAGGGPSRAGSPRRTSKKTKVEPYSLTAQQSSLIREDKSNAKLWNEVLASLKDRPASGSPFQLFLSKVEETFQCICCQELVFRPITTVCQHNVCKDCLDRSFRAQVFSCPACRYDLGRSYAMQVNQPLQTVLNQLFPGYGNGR
Outline: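 His-tagged domains (53BP1 residues 1485-1611; UHRF1 residues 121-286) expressed in BL21 Rosetta DE3 pLysS with 0.5 mM IPTG induction at 18 °C overnight. Proteins were stored in 25 mM Tris pH 7.5, 150 mM NaCl, 2 mM DTT. Compounds were 3-fold, 20-point dilutions up to 30 μM. […] Streptavidin donor and nickel-chelate acceptor beads were used.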

[5] = target: T3, Chromobox protein homolog 7 (Homo sapiens, UniProt O95931); experiment: Inhibition of CBX7 (8 to […]) (unknown origin) expressed in Escherichia coli BL21 Rosetta DE3 using H3K9Me3 as substrate incubated for 30 mins at room temperature followed by incubation under dark condition for 30 mins by AlphaScreen assay
T3 sequence (O95931 whole entry): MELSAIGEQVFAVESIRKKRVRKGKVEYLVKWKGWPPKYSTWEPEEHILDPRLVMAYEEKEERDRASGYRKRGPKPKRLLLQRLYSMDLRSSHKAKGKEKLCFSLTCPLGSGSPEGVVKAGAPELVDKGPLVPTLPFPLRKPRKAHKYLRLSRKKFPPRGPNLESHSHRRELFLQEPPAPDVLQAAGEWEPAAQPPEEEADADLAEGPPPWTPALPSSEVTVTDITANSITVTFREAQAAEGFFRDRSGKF

[6] = target: Lysine-specific demethylase 5A (Homo sapiens, UniProt P29375); experiment: Inhibition of GST-tagged Jarid1A (unknown origin) using H3K4Me3 as substrate incubated for 30 mins at room temperature followed by incubation under dark condition for 30 mins by AlphaScreen assay; outline: as §1
Sequence of Lysine-specific demethylase 5A (P29375 whole entry): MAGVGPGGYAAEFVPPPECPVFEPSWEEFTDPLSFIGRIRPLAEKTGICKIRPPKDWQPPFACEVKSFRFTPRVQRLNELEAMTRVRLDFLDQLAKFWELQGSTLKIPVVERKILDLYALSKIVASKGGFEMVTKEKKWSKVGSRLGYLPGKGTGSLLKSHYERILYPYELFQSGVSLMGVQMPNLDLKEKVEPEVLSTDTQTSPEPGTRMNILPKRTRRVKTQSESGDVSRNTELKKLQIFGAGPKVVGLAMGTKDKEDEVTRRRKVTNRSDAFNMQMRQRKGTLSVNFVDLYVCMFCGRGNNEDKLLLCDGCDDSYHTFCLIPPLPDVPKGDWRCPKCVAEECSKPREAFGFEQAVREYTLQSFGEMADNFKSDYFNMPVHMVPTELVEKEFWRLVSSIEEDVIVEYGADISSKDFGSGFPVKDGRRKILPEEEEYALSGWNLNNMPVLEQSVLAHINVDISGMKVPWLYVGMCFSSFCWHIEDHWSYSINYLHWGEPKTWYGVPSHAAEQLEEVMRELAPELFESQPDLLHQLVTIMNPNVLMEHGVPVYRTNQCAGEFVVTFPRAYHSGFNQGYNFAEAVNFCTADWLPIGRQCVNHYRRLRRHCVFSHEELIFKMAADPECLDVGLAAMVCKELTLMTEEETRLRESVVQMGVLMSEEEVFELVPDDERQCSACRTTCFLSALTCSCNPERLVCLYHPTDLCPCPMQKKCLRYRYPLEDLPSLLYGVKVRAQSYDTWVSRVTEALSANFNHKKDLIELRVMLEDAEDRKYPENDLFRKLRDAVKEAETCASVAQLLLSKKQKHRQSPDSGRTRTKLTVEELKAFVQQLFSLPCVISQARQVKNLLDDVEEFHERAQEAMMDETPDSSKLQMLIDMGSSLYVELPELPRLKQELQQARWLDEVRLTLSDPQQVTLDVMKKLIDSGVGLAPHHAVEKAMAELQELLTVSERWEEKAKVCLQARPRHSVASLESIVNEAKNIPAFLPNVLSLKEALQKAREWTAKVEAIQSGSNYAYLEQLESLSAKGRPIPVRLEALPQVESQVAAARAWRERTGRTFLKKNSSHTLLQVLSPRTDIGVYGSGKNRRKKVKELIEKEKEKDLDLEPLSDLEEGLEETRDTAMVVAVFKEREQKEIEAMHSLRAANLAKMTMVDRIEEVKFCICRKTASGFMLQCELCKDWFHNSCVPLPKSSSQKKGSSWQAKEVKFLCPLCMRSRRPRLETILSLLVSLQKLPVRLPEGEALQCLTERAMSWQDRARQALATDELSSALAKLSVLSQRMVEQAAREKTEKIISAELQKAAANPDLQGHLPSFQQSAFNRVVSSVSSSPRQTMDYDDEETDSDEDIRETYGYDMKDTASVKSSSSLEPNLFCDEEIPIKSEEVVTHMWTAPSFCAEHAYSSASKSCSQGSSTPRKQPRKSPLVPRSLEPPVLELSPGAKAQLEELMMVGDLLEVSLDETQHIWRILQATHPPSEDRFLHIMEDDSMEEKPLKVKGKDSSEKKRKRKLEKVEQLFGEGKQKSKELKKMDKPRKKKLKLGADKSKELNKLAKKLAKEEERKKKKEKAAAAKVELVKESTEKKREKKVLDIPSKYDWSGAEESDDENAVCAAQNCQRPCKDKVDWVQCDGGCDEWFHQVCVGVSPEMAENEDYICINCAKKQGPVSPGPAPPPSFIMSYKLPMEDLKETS

Sequence of TP53-binding protein 1 (Q12888 whole entry, the tested form may be a part): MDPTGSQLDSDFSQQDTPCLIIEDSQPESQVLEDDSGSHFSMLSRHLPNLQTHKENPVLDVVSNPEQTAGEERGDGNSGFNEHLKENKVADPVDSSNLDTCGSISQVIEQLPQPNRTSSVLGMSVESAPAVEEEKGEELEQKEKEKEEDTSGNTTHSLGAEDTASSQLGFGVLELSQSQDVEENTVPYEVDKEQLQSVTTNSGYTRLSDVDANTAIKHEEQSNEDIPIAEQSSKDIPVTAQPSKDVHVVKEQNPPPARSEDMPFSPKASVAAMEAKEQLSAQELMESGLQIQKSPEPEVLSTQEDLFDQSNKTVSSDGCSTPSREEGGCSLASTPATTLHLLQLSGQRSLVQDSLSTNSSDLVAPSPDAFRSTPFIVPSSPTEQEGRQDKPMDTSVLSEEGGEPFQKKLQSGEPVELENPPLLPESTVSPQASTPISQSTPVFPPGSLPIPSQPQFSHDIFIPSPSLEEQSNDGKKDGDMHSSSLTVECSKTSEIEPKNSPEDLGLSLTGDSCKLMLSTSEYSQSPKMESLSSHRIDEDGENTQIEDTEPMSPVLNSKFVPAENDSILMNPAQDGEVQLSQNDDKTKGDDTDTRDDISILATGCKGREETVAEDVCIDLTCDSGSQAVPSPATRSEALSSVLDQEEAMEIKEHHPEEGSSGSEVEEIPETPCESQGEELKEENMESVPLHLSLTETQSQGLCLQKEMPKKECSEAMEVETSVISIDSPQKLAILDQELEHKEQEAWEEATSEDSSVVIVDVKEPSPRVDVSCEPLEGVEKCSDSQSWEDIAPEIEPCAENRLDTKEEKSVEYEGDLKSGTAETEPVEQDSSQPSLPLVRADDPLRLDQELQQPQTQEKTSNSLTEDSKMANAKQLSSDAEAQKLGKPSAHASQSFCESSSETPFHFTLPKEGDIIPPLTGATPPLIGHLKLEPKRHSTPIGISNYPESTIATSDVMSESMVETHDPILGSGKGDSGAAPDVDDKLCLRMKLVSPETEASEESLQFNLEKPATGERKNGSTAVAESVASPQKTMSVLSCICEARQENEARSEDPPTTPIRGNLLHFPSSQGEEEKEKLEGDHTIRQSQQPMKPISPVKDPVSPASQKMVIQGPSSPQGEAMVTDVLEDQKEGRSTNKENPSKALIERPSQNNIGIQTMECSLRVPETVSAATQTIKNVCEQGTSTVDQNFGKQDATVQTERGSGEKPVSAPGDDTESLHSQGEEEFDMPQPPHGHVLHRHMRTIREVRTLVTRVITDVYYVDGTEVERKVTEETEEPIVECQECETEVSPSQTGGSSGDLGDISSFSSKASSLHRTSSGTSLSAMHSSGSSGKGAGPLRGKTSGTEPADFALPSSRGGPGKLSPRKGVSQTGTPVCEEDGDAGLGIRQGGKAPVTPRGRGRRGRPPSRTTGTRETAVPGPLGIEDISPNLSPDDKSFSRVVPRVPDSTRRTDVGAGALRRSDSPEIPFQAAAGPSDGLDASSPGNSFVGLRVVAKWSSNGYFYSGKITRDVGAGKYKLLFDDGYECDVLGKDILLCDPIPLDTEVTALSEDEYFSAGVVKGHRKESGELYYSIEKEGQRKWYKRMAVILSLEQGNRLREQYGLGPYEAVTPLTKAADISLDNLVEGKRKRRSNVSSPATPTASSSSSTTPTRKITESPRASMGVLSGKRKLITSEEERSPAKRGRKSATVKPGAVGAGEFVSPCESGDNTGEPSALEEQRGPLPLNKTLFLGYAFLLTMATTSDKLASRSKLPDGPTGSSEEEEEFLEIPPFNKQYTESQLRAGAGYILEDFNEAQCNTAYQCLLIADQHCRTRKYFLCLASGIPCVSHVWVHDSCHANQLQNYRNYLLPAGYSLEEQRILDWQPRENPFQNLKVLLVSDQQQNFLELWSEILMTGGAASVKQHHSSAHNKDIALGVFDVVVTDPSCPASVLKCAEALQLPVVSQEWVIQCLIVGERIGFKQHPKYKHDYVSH
Sequence of MBT domain-containing protein 1 (Q05BQ5 whole entry, the tested form may be a part): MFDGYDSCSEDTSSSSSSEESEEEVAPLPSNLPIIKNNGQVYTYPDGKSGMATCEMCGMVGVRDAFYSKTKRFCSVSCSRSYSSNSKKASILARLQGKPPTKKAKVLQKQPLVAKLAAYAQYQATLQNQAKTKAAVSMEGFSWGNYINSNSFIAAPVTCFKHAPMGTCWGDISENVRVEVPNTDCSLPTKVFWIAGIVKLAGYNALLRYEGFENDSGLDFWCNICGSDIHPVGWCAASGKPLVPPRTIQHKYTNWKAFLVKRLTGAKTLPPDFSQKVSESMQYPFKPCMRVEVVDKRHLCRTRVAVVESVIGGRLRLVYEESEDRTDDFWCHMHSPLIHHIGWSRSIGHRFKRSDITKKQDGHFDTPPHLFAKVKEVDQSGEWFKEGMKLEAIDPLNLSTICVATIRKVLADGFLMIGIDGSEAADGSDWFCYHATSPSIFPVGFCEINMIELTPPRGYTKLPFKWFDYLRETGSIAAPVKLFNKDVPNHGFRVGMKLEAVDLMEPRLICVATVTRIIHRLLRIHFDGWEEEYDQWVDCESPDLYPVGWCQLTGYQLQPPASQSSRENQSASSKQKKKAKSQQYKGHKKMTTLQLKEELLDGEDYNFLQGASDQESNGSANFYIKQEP
Sequence of PHD finger protein 23 (Q9BUL5 whole entry): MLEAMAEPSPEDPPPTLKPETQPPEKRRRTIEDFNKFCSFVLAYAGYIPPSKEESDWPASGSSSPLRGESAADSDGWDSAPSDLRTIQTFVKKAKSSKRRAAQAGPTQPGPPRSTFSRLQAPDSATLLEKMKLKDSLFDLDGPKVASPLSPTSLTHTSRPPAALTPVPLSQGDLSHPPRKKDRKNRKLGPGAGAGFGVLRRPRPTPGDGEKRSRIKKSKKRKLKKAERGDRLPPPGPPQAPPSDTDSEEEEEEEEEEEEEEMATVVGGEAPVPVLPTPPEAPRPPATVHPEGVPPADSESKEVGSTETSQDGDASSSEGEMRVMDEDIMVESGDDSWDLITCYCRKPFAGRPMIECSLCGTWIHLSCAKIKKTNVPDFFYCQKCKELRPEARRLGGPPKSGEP

IC50 (PHD finger protein 23): > 30 µM | IC50 [2]: > 300 µM | IC50 (TP53-binding protein 1): > 30 µM | IC50 [4]: > 30 µM | IC50 [5]: > 30 µM | IC50 [6]: > 30 µM
Compound: OCC1(CO)CN(CCc2ccc(N3CCC(N4CCCC4)CC3)cc2)C1
IC50 [1]: 0.059 µM | Kd [3]: 0.4 µM
